From ChEMBL document CHEMBL1124173, “Enantiomers of 7-(2,3-epoxypropoxy)actinomycin D as dual-action DNA-acting antitumor agents” (J Med Chem, 1988) come the findings set out here.

Assay [1] deals with P388/ADR. Kind of assay: Antitumor activity measured as %ILS against P388/ADR cells in ip implanted CDF1 mice, qd 1-9. Format: functional, Mus musculus. An outline of the steps:
(§1)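 P388/ADR leukemia, a P388/S subline made resistant to intercalators, implanted ip in CDF1 mice. Drug given ip daily on days 1-9 at optimal dose. Read-out is median survival time of tumor-bearing mice and %ILS of treated dying animals versus controls. Survivors beyond 60 days are counted; 10 mice per group.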

The test system of assay [2] is P388/ADR. Description: Antitumor activity against P388/ADR cells in ip implanted CDF1 mice, qd 1-9 measured as optimal dose. Format: functional, Mus musculus. An outline of the steps:
(§2)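 P388/ADR leukemia implanted ip in CDF1 mice; drugs given ip once daily on days 1-9. Optimal dose recorded alongside median survival time and % increase in median life span of treated dying mice versus controls; survivors counted as >60-day survivors per group of 10.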

In assay [3] the test system is P388/ADR. Kind of assay: Antitumor activity measured as Median survival time in days against P388/ADR cells in ip implanted CDF1 mice, qd 1-9. The class given is functional, Mus musculus. The method, boiled down: as §1
For assay [4], the system named is Mus musculus. Description: Antitumor activity measured as median survival time, for ip administration and ip inoculation of B16 melanoma. Format: functional. An outline of the steps:
(§3)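 B16 brei (tumor weight/Hank's balanced salt solution 1:5, 0.2 mL) implanted sc or ip into groups of nine BDF1 mice on day 0. Drug given iv on day 1 (sc tumor) or ip on days 1, 5 and 9 (ip tumor), in 0.1 mL 5% v/v Me2SO-saline. Read-out is median survival time and %ILS versus untreated controls, excluding sixty-day survivors.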

The species entered for assay [5] is Mus musculus. Description: Antitumor activity measured as optimal dose, for B16 melanoma.
Assay [6] is filed under the species Mus musculus. Description: Antitumor activity measured as optimal dose, against C26 colon carcinoma. Format: functional. The method, boiled down: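 Primary colon C26 carcinoma cells (trypan blue excluding, 2.5 × 10^5 cells/mouse) implanted in CDF1 mice on day 0. Drug given ip on days 1, 5 and 9 in 0.1 mL 5% v/v Me2SO-saline. Optimal dose in […]; %ILS and 60-day survivors scored.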

Assay [7] is filed under the species Mus musculus. Kind of assay: percent increase in median life time (%ILS) measured in mice bearing leukemia L!210. The class given is functional. The method, boiled down:
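CDF1 mice inoculated ip with 10^5 L1210 cells on day 0. Drug given ip on days 1, 5 and 9 at the optimal dose in mg/kg per injection. %ILS is the increase in median life span of treated dying animals versus untreated tumor-bearing mice. Over-60-day survivors are counted; 9 mice per group.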

The subject of another assay is B16. Kind of assay: In vitro 50% Growth inhibition of sensitive B16 cells. Format: functional, Mus musculus. The note with it: Mus musculus, B16; read-out: ID50 (the source's name). An outline of the steps: (§4)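 Actively growing tumor cells in vitro (actinomycin-resistant P388/ADR leukemia; sensitive B16 melanoma); ID50 is concentration (nM) needed for 50% growth inhibition.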

In assay [8] the test system is Mus musculus. Description: Antitumor activity measured as median survival time, for iv administration and sc inoculation of B16 melanoma.
Assay [9] concerns P388/ADR. Kind of assay: Antitumor activity measured as Median survival time in days against P388/ADR, in ip implanted CDF1 mice, qd 1-9. Format: functional, Mus musculus. The method, boiled down:
as §1

For assay [10], the species on record is Mus musculus. Description: Antitumor activity measured as % increase in life span, against C26 colon carcinoma. Format: functional. The method, boiled down:
(§5)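 C26 primary colon carcinoma cells (trypan blue excluding, 2.5 × 10^5 cells/mouse) implanted in CDF1 mice on day 0. Drug given ip on days 1, 5 and 9 in 0.1 mL 5% v/v Me2SO-saline at optimal dose. Read-out is median survival time; %ILS is drug-treated over control, excluding survivors. Sixty-day survivors are counted.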

The test system of assay [11] is P388/ADR. Description: Antitumor activity against P388/ADR, in ip implanted CDF1 mice, treated ip, qd 1-9 measured as optimal dose. Format: functional, Mus musculus. The method, boiled down: as §2
Assay [12] concerns L1210. Kind of assay: 50% Inhibition of growth of L1210 cells in culture. Format: functional, Mus musculus. The note with it: Mus musculus, L1210; read-out: ID50 (the source's name). An outline of the steps: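 L1210 leukemia cells growing actively in culture; ID50 is drug concentration (nM) giving 50% inhibition of growth relative to untreated L1210 cells.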
For assay [13], the species on record is Mus musculus. Description: Antitumor activity measured as median survival time, against C26 colon carcinoma. The class given is functional. An outline of the steps:
as §5

In assay [14] the test system is Mus musculus. Description: Antitumor activity measured as % increase in life span, for ip administration of compound and ip inoculation of B16 melanoma. The class given is functional. An outline of the steps: as §3
Assay [15] relates to L1210. Description: Optimal dose per injection, administered ip on days 1, 5, and 9, ip inoculation with 10E5 L1210 cells per CDF1 mouse on day 0. Format: functional. An outline of the steps:
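CDF1 mice inoculated ip with 10^5 L1210 cells on day 0; drugs given ip on days 1, 5 and 9. Optimal dose in mg/kg per injection. %ILS is increase in median life span of treated dying mice over untreated tumor-bearing mice; survivors counted beyond 60 days, 9 per group.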

For assay [16], the system named is Mus musculus. Description: Antitumor activity measured as % increase in life span, for iv administration of compound and sc inoculation of B16 melanoma.
Assay [17] relates to P388/ADR. Kind of assay: In vitro 50% Growth inhibition of actinomycin resistant P388/ADR cells. The class given is functional, Mus musculus. The note with it: Mus musculus, P388/ADR; read-out: ID50 (the source's name). The method, boiled down: as §4
Assay [18] has as its system P388/ADR. Kind of assay: Antitumor activity measured as %ILS against P388/ADR, in ip implanted CDF1 mice, qd 1-9. The class given is functional, Mus musculus. An outline of the steps: as §1

Molecules are shown by their SMILES.

A word on the ILS: it is how much longer treated animals lived than controls. Regarding `CO[C@@]12[C@H](COC(N)=O)C3=C(C(=O)C(C)=C(N)C3=O)N1C[C@@H]1N[C@@H]12` [MITOMYCIN], the ILS in the assay on P388/ADR [1] is listed as 400%. For the same molecule, the Dose in the assay with P388/ADR [2] was 1 mg/kg. The molecule also came in with an MST with P388/ADR [3] of 45 days.

As for `Cc1c2oc3c(C)c(OCC4CO4)cc(C(=O)N[C@@H]4C(=O)N[C@H](C(C)C)C(=O)N5CCC[C@H]5C(=O)N(C)CC(=O)N(C)[C@@H](C(C)C)C(=O)O[C@@H]4C)c3nc-2c(C(=O)N[C@@H]2C(=O)N[C@H](C(C)C)C(=O)N3CCC[C@H]3C(=O)N(C)CC(=O)N(C)[C@@H](C(C)C)C(=O)O[C@@H]2C)c(N)c1=O` (stereo in doubt; 3b), the MST came to 39 days in the assay on Mus musculus [4], 54 days in the assay with Mus musculus [8], 40 days in the assay on P388/ADR [9] and 36 days in the assay listed under Mus musculus [13]. Moreover, the Dose in the assay listed under Mus musculus [5] is 1 mg/kg; in the assay listed under Mus musculus [6] it was 0.6 mg/kg; with P388/ADR [11], 0.65 mg/kg; in the assay with L1210 [15], 0.05 mg/kg. Also, the increase in lifespan (ILS) in the assay filed under Mus musculus [7] worked out at 186%; in the assay listed under Mus musculus [10] it was 64%; in the assay on Mus musculus [14], 105%; in the assay on Mus musculus [16], 64%; in the assay with P388/ADR [18] it was 344%. The IC50 with B16 was 2.5 nM; in the assay on L1210 [12], 28.7 nM; in the assay on P388/ADR [17] it was 80 nM.
